# Compound activity as filed in PubChem.
# Only some compounds are listed: those with a hit (about 27% of all), similar ones and a draw of the others.
# Rev-RRE block = HIV Rev-RRE protein-RNA interaction inhibition. P05866. Rev peptide-RRE RNA binding, FRET. inhibition, % at 8 µM. actives 0.79% (n = 97,000);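 active = inhibition above the screen-wide mean plus 3 SD, cut at about 35% in these data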
#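 Test system: labelled RRE RNA duplex and labelled Rev peptide. Times: 5 min compound–RNA preincubation, then 15 min with peptide, 25 °C. Doses: single-dose 8 µM. Measured by: FRET, excitation 480 nm, emission 540 nm donor and 671 nm acceptor. Measure: % inhibition of FRET ratio versus controls.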
# CYP2C19 activ = cytochrome P450 2C19 (human) activation; AID 1025; activation factor at 5 µM; 96,000 tested, under 10 active; recombinant CYP2C19, luciferin-H EGE luminescence; active compounds read high; 0 = fully inhibited enzyme, 1 = untreated enzyme; P33261;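 active = activation factor of at least 2 at 5 µM in the primary screen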
# Cav3 T inh = human Cav3.2 channel inhibition, primary screen. actives 4% (n = 100,000). O95180. AID 449739. Cav3.2-expressing cells, Fluo-4 calcium fluorescence FDSS; active compounds read low. B-score at 10 µM;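 active = single-dose well whose peak fluorescence ratio is a statistical outlier from its plate by either plate-standardised score or position-corrected B-score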
# CYP2C9 inhib = human CYP2C9 inhibition | P11712 | CYP2C9 Supersomes, luciferin-H conversion, luminescence | inhibition, % at 5 µM | actives 20% (n = 96,000);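 active = blocking of liver enzyme CYP2C9 beyond about 50% at 5 µM, limit read from the data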
# CYP2C19 inhib = blocks human cytochrome P450 2C19 | P33261 | CYP2C19 Supersomes, luciferin-H EGE luminescence, 30 min | inhibition, % at 5 µM | actives 21% (n = 96,000);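 active = CYP2C19 inhibition above a set limit at 5 µM in the primary screen, cut at about 50% in these data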
# CYP2C9 activ = increases human cytochrome P450 2C9 activity; actives 1.4% (n = 96,000); recombinant CYP2C9, luciferin-H conversion, luminescence; active compounds read high; factor 1 = untreated enzyme, 0 = blocked; activation factor at 5 µM; P11712;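 active = activation factor of 2 or more for CYP2C9 at a 5 µM dose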
# A number is an active result; n = inactive; x = no result shown; [ ] = remark or other dose.
SMILES,Rev-RRE block,CYP2C19 activ,Cav3 T inh,CYP2C9 inhib,CYP2C19 inhib,CYP2C9 activ
Cc1[nH]n(-c2ccccc2)c(=O)c1Sc1ccc(Cl)cc1,n,n,n,86,52,n
Fc1ccc(-c2nnc3ccc(N4CCc5ccccc5C4)nn23)cc1,n,n,n,86,57,n
O=C(CSc1nnc(-c2c[nH]c3ccccc23)o1)N(Cc1ccccc1)c1ccc(F)cc1,n,x,n,x,x,x
CCOC(=O)C1CCN(C(=O)C2CCN(S(=O)(=O)c3cccc4cccnc34)CC2)CC1,n,n,n,n,n,2.3
CS(=O)(=O)N1CCC(C(=O)NCc2ccncc2)CC1,n,n,n,59,n,n
Cc1cc(OCc2nn[nH]n2)c2c(C)c(Cc3ccccc3)c(=O)oc2c1,n,n,n,98,80,n
CCOC(=O)c1c(C)n(CCNC(C)=O)c2ccc(O)cc12,n,n,n,n,60,n
CCOC(=O)N1CCN(C(=O)CSCC(=O)Nc2nc(-c3ccc(OC)cc3)cs2)CC1,n,n,n,82.7,83.7,n
O=C1/C(=C/c2cccs2)SC(=S)N1c1ccccc1,n,n,n,n,n,n
C(=N\c1nc2ccccc2n1CCN1CCCCC1)/c1cccs1,n,n,n,n,n,n
CN1CCN(C2=C(Cl)C(=O)N(CCc3ccccc3)C2=O)CC1,n,n,n,n,56.3,n
O=c1c(Cl)c(N/N=C/c2ccc(Br)cc2)cnn1-c1ccccc1,n,n,x,n,n,n
CCc1ccc2c(CN3CCc4ccccc43)cc(=O)oc2c1,n,n,n,n,94,n
Cc1ccc(SCCNC(=O)c2cccc([N+](=O)[O-])c2C)cc1,n,n,n,n,n,n
c1c2c(cc3sc(N4CCCCC4)nc13)OCO2,n,n,x,n,84,n
CCOC(=O)c1c(NC(=O)CSc2nnc(-c3ccccc3)n2CC)sc(C(C)=O)c1C,n,n,n,97,90,n
CCOC(=O)C1=C(C)N=C2SCCC(=O)N2C1c1ccc(C(=O)OC)cc1 (configuration not stated),n,n,n,n,68,n
CCN(CCCNC(=O)c1[nH]c(C)c(C(C)=O)c1C)c1ccccc1,x,n,n,n,n,n
C=CCOc1c(CNc2ncn[nH]2)cccc1OC,n,n,n,n,n,n
COc1cc(CNCCc2ccccc2F)ccc1OCc1ccc(Cl)nc1,n,n,n,n,76,n
CCCCN(CC)CCNS(=O)(=O)c1ccc2c(c1)oc(=O)n2C,n,n,n,n,n,n
OC(COCc1ccccc1)Cn1cnc2ccccc21 (configuration not stated),n,n,n,n,n,n
Cc1cc(C(=O)CN2C(=O)c3ccccc3C2=O)c(C)n1C1CC1,n,n,n,n,n,n
Cc1cc(N/C=C2\CCCCC2=O)no1,n,n,n,n,n,n
CCOc1ccccc1NC(=S)N1CCC(NC(=O)NC23CC4CC(CC(C4)C2)C3)CC1,n,n,n,n,n,n
SMILES,Rev-RRE block,CYP2C19 activ,Cav3 T inh,CYP2C9 inhib,CYP2C19 inhib,CYP2C9 activ
COc1ccc(C2c3c(ccc4ccccc34)Oc3ncn4nc(CO/N=C/c5ccccc5)nc4c32)cc1 (configuration not stated),n,n,-4.6,56,n,n
Cc1cc(C(=O)C(=O)N(C)C)c(C)n1-c1ccc([N+](=O)[O-])cc1,n,n,n,n,72,n
CCOc1cc(N2CCOCC2)c(OCC)cc1NC(=O)COc1ncnc2ccc(Br)cc12,n,n,n,n,n,n
CC(C)c1ccc(CC(C)C2C3=C(CCCC3=O)OC3=C2C(=O)CCC3)cc1 (configuration not stated),n,n,n,97,99,n
Cc1cc(C(=O)CSc2nnnn2C)c(C)n1CCc1ccc(F)cc1,n,n,n,n,65,n
COc1ccc(-c2cn3c(C)c(C(=O)Nc4ccncc4)sc3n2)cc1,n,n,n,n,n,n
CC(C)COC(=O)c1cccc2c1-c1ccccc1/C2=N\O,n,x,x,x,x,x
CCC(C)N1CCN(C(=O)c2cccs2)CC1 (configuration not stated),n,x,n,x,x,x
COc1cccc2c1OC1(C)CC2N(C(=O)c2ccco2)C(=S)N1c1ccc(F)cc1 (configuration not stated),n,n,n,n,n,n
CC(OC(=O)CCc1nc2ccccc2c(=O)[nH]1)C(=O)NCc1ccc2c(c1)OCO2 (configuration not stated),n,x,x,x,x,x
Cn1c(=O)c2[nH]c(C3CCCC3)nc2n(C)c1=O,x,x,n,x,x,x
Cc1nn(Cc2ccc(C(=O)Nc3ccccc3C(F)(F)F)o2)c(C)c1Br,n,n,n,n,91,n
COc1ccc2c(c1)OCC1=C2CCC2(C)C(=O)CC=C12 (configuration not stated),n,n,x,64,n,n
O=C(Nc1ccccc1)c1nnsc1S(=O)c1ccc(Cl)cc1 (configuration not stated),n,n,n,64,n,n
COc1ccc(OC)c(-n2nnnc2SCC(=O)NCc2ccc3c(c2)OCO3)c1,n,n,x,60,81,n
CCOC(=O)c1cc(NC(=O)N2CCCc3ccccc32)c(C)nc1C,n,n,n,n,n,n
C=CCOC(=O)C1=C[C@H](c2ccc3c(c2)OCO3)C[C@H](OCCCCO)O1,x,x,n,x,x,x
Cc1cc(C)cc(NS(=O)(=O)c2ccc3oc(=O)ccc3c2)c1,n,n,n,62,100,n
COC(=O)CSC1=C(C#N)C(c2ccc3c(c2)OCO3)C2=C(CCCC2=O)N1 (configuration not stated),n,n,n,85.6,74.2,n
CCn1c(SCC(=O)N2CCc3ccccc32)nnc1-c1ccncc1,n,n,n,n,62.8,n
Cc1ccc2cc(C#N)c(N3CCN(C)CC3)nc2c1,n,x,n,x,x,x
CC1CN(C(=O)COc2ncnc3ccccc23)CC(C)O1 (configuration not stated),n,n,n,n,n,n
COC(=O)c1ccc(NC(=O)CCn2cccc2)cc1,n,n,n,n,n,n
O=C(CN1C(=O)c2cccc3cccc1c23)NCc1cccnc1,n,n,n,n,83,n
Cc1ccccc1-n1c(Cn2c(=O)sc3ccccc32)nnc1SCC(=O)NCC1CCCO1 (configuration not stated),n,n,n,50,n,n
c1ccc(-n2nnnc2SCc2cccc3nsnc23)cc1,n,n,n,n,n,n
O=C(N/N=C/c1ccc(F)cc1)c1cc(-c2ccco2)nc2ccccc12,n,n,x,n,n,n
O=C(NCc1ccc(F)cc1)c1cnc(-c2ccccn2)nc1C(F)(F)F,n,n,n,n,n,n
